We go through 5 molecules from ChEMBL document CHEMBL5370595, “Development of Iodinated Indocyanine Green Analogs as a Strategy for Targeted Therapy of Liver Cancer” (ACS Med Chem Lett, 2023).

Series [1] is described as follows: Drug uptake in HEK293T cells expressing OATP1B3 assessed as increase in mean fluorescence intensity at 10 uM incubated for 1 hr by flow cytometry analysis. The conditions noted are these: human, hek-293t. It is filed as ADME, cell-based. A digest of the protocol: (§1)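 Flow cytometry of cells exposed to 10 μM compound for 1 h, read as mean fluorescence intensity. Cell lines were OATP1B3-overexpressing HEK-293T (lentiviral transduction, MOI 10), parental HEK-293T, Hep3B, HepG2 and Huh-7.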
In general terms: A flow cytometer gives signals particle by particle.

A short description of series [2]: Drug uptake in human HepG2 cells assessed as increase in mean fluorescence intensity at 10 uM incubated for 1 hr by flow cytometry analysis. The note with it: hepg2, 1 h. It is filed as ADME, cell-based. Put shortly:
as §1

Series [3] can be described thus: Drug uptake in parent HEK293T cells assessed as increase in mean fluorescence intensity at 10 uM incubated for 1 hr by flow cytometry analysis. The class given is ADME, cell-based. The note with it: human, hek-293t. Put shortly:
as §1

The nature of series [4]: Drug uptake in human Hep3B cells assessed as increase in mean fluorescence intensity at 10 uM incubated for 1 hr by flow cytometry analysis. The class given is ADME, cell-based. The conditions noted are these: hep 3b2, 1 h. A digest of the protocol:
as §1

Series [5] is described as follows: Drug uptake in human Huh-7 cells assessed as increase in mean fluorescence intensity at 10 uM incubated for 1 hr by flow cytometry analysis. The class given is ADME, cell-based. The conditions noted are these: huh-7, 1 h. A digest of the protocol:
as §1

The nature of series [6]: Drug uptake in tumor of athymic nude mouse xenografted with human Hep3B cells assessed as tumor to background ratio at 2 mg/kg, iv measured after 4 to 48 hrs by IVIS Lumina imaging system. The note with it: in vivo, time 4-48 hrs. It is filed as ADME, organism-based, Neoplasm, Hep 3B2. Background: Xenograft models place foreign cells or tissue in a host animal.
The nature of series [7]: Drug uptake in tumor of mouse xenografted with HB52 PDX model assessed as increase in fluorescence signal at 10 mg/kg, iv measured after 72 hrs post injection by IVIS Lumina imaging system. It is filed as ADME, organism-based, Neoplasm. The conditions noted are these: in vivo. Put shortly:
(§2)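 Mice with orthotopic HB52 or HB66 hepatoblastoma PDX tumors, and non-tumor-bearing mice, received 10 mg/kg intravenously. Tumor growth was followed by MRI. Mice were imaged by IVIS at 24, 48 and 72 h, then tumors, livers and lungs were analysed ex vivo at 72 h, n = 1.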

Series [8] can be described thus: Drug uptake in lung of non-tumor bearing mouse assessed as increase in fluorescence signal at 10 mg/kg, iv measured after 72 hrs post injection by IVIS Lumina imaging system. It is filed as ADME, organism-based. The note with it: in vivo. A digest of the protocol: as §2
The nature of series [9]: Drug uptake in human SH-SY5Y cells assessed as increase in fluorescence signal at 10 to 25 uM incubated for 1 hr by confocal fluorescence microscopy based analysis. The class given is ADME, cell-based. The conditions noted are these: dose 10-25 µM.
A short description of series [10]: Drug uptake in human HepG2 cells assessed as increase in fluorescence signal at 25 uM incubated for 1 hr by flow cytometry based analysis. The class given is ADME, cell-based. The note with it: hepg2, 1 h.
The nature of series [11]: Drug uptake in human SH-SY5Y cells assessed as increase in fluorescence signal at 25 uM incubated for 1 hr by flow cytometry based analysis. It is filed as ADME, cell-based.
A short description of series [12]: Drug uptake in liver of mouse xenografted with HB66 PDX model assessed as increase in fluorescence signal at 10 mg/kg, iv measured after 72 hrs post injection by IVIS Lumina imaging system. It is filed as ADME, organism-based. The conditions noted are these: in vivo. A digest of the protocol:
as §2

The nature of series [13]: Drug uptake in human HB17 cells assessed as increase in fluorescence signal at 10 to 25 uM incubated for 1 hr by confocal fluorescence microscopy based analysis. The class given is ADME, cell-based. The conditions noted are these: hb17, 1 h, dose 10-25 µM.
The nature of series [14]: Ratio of drug concentration in athymic nude mouse tumor to liver xenografted with human Hep3B cells assessed as tumor to liver ratio at 2 mg/kg measured after 48 hrs post injection by IVIS Lumina imaging system. It is filed as ADME, organism-based. The conditions noted are these: in vivo. Put shortly:
(§3)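 Tumor-to-liver ratio was calculated from ex vivo fluorescence of excised tumors and livers at 48 h after 2 mg/kg intravenous dosing in xenograft-bearing female athymic nude mice.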

A short description of series [15]: Drug uptake in liver of mouse xenografted with HB52 PDX model assessed as increase in fluorescence signal at 10 mg/kg, iv measured after 72 hrs post injection by IVIS Lumina imaging system. It is filed as ADME, organism-based. The conditions noted are these: in vivo. A digest of the protocol:
as §2

Series [16] can be described thus: Drug uptake in liver of athymic nude mouse xenografted with human Hep3B cells assessed as increase in liver signal at 2 mg/kg, iv measured after 48 hrs post injection by IVIS Lumina imaging system. It is filed as ADME, organism-based, Hep 3B2. The conditions noted are these: in vivo. A digest of the protocol: (§4)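 Female athymic nude mice bearing Hep3B or Huh-7 tumors received 2 mg/kg intravenously. They were imaged by IVIS at 4, 24 and 48 h. Tumors and livers were excised at 48 h for ex vivo fluorescence, with background taken from the neck signal.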

A short description of series [17]: Drug uptake in tumor of athymic nude mouse xenografted with human Huh-7 cells assessed as increase in tumor signal at 2 mg/kg, iv measured after 48 hrs post injection by IVIS Lumina imaging system. It is filed as ADME, organism-based, Neoplasm. The conditions noted are these: in vivo. Put shortly:
as §4

The nature of series [18]: Drug uptake in human HepG2 cells assessed as increase in fluorescence signal at 10 to 25 uM incubated for 1 hr by confocal fluorescence microscopy based analysis. The class given is ADME, cell-based. The note with it: hepg2, 1 h, dose 10-25 µM.
A short description of series [19]: Drug uptake in athymic nude mouse liver xenografted with human Huh-7 cells assessed as increase in liver signal at 2 mg/kg, iv measured after 48 hrs post injection by IVIS Lumina imaging system. It is filed as ADME, organism-based. The note with it: in vivo. Put shortly: as §4
Series [20] is described as follows: Drug uptake in tumor of mouse xenografted with HB66 PDX model assessed as increase in fluorescence signal at 10 mg/kg, iv measured after 72 hrs post injection by IVIS Lumina imaging system. The conditions noted are these: in vivo. The class given is ADME, organism-based, Neoplasm. A digest of the protocol: as §2
A short description of series [21]: Drug uptake tumor of in athymic nude mouse xenografted with human Huh-7 cells assessed as tumor to background ratio at 2 mg/kg, iv measured after 4 to 48 hrs by IVIS Lumina imaging system. The class given is ADME, organism-based, Neoplasm. The note with it: in vivo, time 4-48 hrs.
The nature of series [22]: Drug uptake in tumor of athymic nude mouse xenografted with human Hep3B cells assessed as increase in tumor signal at 2 mg/kg, iv measured after 48 hrs post injection by IVIS Lumina imaging system. The class given is ADME, organism-based, Neoplasm, Hep 3B2. The note with it: in vivo. A digest of the protocol:
as §4

Series [23] can be described thus: Ratio of drug concentration in athymic nude mouse tumor to liver xenografted with human Huh-7 cells assessed as tumor to liver ratio at 2 mg/kg measured after 48 hrs post injection by IVIS Lumina imaging system. The class given is ADME, organism-based. The note with it: in vivo. A digest of the protocol:
as §3

Series [24] in a line: Drug uptake in human HB17 cells assessed as increase in fluorescence signal at 25 uM incubated for 1 hr by flow cytometry based analysis. The class given is ADME, cell-based. The conditions noted are these: hb17, 1 h.
Series [25] in a line: Drug uptake in human HepG2 cells expressing OATP1B3 by DAPI staining based confocal fluorescence microscopy analysis. It is filed as ADME, cell-based.
Series [26] in a line: Drug uptake in parent HEK293T cells at 10 uM incubated for 1 hr by DAPI staining based flow cytometry analysis. The class given is ADME, cell-based. The note with it: human, hek-293t.
Series [27] can be described thus: Drug uptake in human Hep3B at 10 uM incubated for 1 hr by DAPI staining based flow cytometry analysis. It is filed as ADME, cell-based. The conditions noted are these: hep 3b2, 1 h.
A short description of series [28]: Drug uptake in parent HEK293T cells by DAPI staining based confocal fluorescence microscopy analysis. The class given is ADME, cell-based. The conditions noted are these: human, hek-293t.
A short description of series [29]: Drug uptake in HEK293T cells expressing OATP1B3 by DAPI staining based confocal fluorescence microscopy analysis. It is filed as ADME, cell-based. The conditions noted are these: human, hek-293t.
Series [30] can be described thus: Drug uptake in human Hep3B cells expressing OATP1B3 by DAPI staining based confocal fluorescence microscopy analysis. It is filed as ADME, cell-based. The conditions noted are these: hep 3b2.
Series [31] in a line: Drug uptake in HEK293T cells expressing OATP1B3 at 10 uM incubated for 1 hr by DAPI staining based flow cytometry analysis. The class given is ADME, cell-based. The conditions noted are these: human, hek-293t.
Series [32] can be described thus: Drug uptake in human HepG2 at 10 uM incubated for 1 hr by DAPI staining based flow cytometry analysis. The class given is ADME, cell-based. The note with it: hepg2, 1 h.

For `CC1(C)C(/C=C/C=C/C=C/C=C2/N(CCCCS(=O)(=O)[O-])c3cccc(I)c3C2(C)C)=[N+](CCCCS(=O)(=O)[O-])c2ccc3ccccc3c21.[Na+]`, the Drug uptake entry in series [1], in series [2], in series [3], in series [4] and in [5] was “Active” in each case.
As to `CC1(C)C(/C=C/C=C/C=C/C=C2/N(CCCCS(=O)(=O)[O-])c3ccc(I)cc3C2(C)C)=[N+](CCCCS(=O)(=O)[O-])c2ccc(I)cc21.[Na+]`, the Drug uptake result in series [1], in series [2], in [3], in series [4] and in series [5] was “Active” each time.
Consider `CC1(C)C(/C=C/C=C/C=C/C=C2/N(CCCCS(=O)(=O)[O-])c3cccc(I)c3C2(C)C)=[N+](CCCCS(=O)(=O)[O-])c2cccc(I)c21.[Na+]`, for which the Ratio in [6] turned out to be 5; in series [14], 3; in series [21] it was 2; in series [23] it was 2. Besides, the Drug uptake entry in [7] is listed as “Active”; in series [8], “Not Active”; in series [9] it was “Not Active”; in [10] it was “Active”; in [11], “Not Active”; in series [12], “Not Active”. For the same molecule, the Drug uptake entry in [1] is “Active”; in series [2], “Active”; in [3], “Active”; in series [13] it was “Active”; in [15], “Not Active”; in series [16], “Active”. For the same molecule, the Drug uptake result in series [17], in series [18], in series [19], in series [20], in series [4] and in series [22] was “Active” each time. Moreover, the Drug uptake result in series [5] and in [24] was “Active” each time.
For the molecule `CC1(C)C(/C=C/C=C/C=C/C=C2/N(CCCCS(=O)(=O)[O-])c3cc(I)ccc3C2(C)C)=[N+](CCCCS(=O)(=O)[O-])c2cc(I)ccc21.[Na+]`, the Drug uptake entry in series [1], in [2], in [3], in [4] and in series [5] was “Active” each time.
On to `CC1(C)C(/C=C/C=C/C=C/C=C2/N(CCCCS(=O)(=O)[O-])c3ccc4ccccc4c3C2(C)C)=[N+](CCCCS(=O)(=O)[O-])c2ccc3ccccc3c21.[Na+]` [INDOCYANINE GREEN], for which the Drug uptake result is “Active” in series [25]; “Active” in series [26]; “Active” in series [27]; “Not Active” in [9]; “Active” in series [10]; “Not Active” in series [11]. Moreover, the Drug uptake entry in series [13], in series [18], in series [28], in series [29], in [30] and in series [24] was “Active” each time. Further, the Drug uptake result in series [31] and in series [32] was “Active” each time. Further, the Ratio is given as 2 in [6], 3 in series [14], 2 in series [21] and 2 in series [23].
